In ChEMBL document CHEMBL1151448, “Comparative antianaerobic activities of doripenem determined by MIC and time-kill analysis” (2008):
In brackets after ≈: the same amount, converted by molar mass. Activity calls are given as the source filed them. No cut-off for these calls is given here.

Key:
[1] = test system: Bacteroides fragilis; assay: Bactericidal activity against beta lactamase-positive Bacteroides fragilis isolated from intra-abdominal infection and pelvic inflammatory disease patients assessed as bacterial killing at MIC after 24 hrs by time kill analysis; type: functional
Outline: (§1)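 Macrodilution time-kill in prereduced brucella broth with 5% laked horse blood, hemin 5 μg/ml and vitamin K1 1 μg/ml, at final inoculum 10^6–10^7 CFU/ml. […] Viable counts were taken at 6, 12, 24 and 48 h on plates incubated 48 h anaerobically. 99.9% kill was taken as bactericidal.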

[2] = test system: Prevotella melaninogenica; assay: Antimicrobial activity against beta lactamase-positive Prevotella melaninogenica isolated from intra-abdominal infection and pelvic inflammatory disease patients after 48 hrs by agar dilution method; type: functional
Outline: (§2)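 CLSI agar dilution on brucella blood agar supplemented with laked sheep blood, hemin and vitamin K. Inocula of about 1 × 10^5 CFU/spot were applied by Steers replicator, and plates were incubated 48 h at 35°C in an anaerobic glove box. MIC was the concentration giving marked growth reduction versus the anaerobic control plate. QC strains were included each run, and β-lactamase was detected by Cefinase disk.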

[3] = test system: Bacteroides fragilis; assay: Bactericidal activity against beta lactamase-positive Bacteroides fragilis isolated from intra-abdominal infection and pelvic inflammatory disease patients assessed as bacterial killing at 2 times MIC after 48 hrs by time kill analysis; type: functional; outline: as §1
[4] = test system: Clostridioides difficile; assay: Bactericidal activity against Clostridium difficile isolated from intra-abdominal infection and pelvic inflammatory disease patients assessed as bacterial killing at MIC after 24 hrs by time kill analysis; type: functional; outline: as §1
[5] = test system: Bacteroides thetaiotaomicron; assay: Antimicrobial activity against beta lactamase-positive Bacteroides thetaiotaomicron isolated from intra-abdominal infection and pelvic inflammatory disease patients after 48 hrs by agar dilution method; type: functional; outline: as §2
[6] = test system: Fusobacterium necrophorum; assay: Antimicrobial activity against Fusobacterium necrophorum isolated from intra-abdominal infection and pelvic inflammatory disease patients after 48 hrs by agar dilution method; type: functional; outline: as §2
[7] = test system: Porphyromonas asaccharolytica; assay: Antimicrobial activity against Porphyromonas asaccharolyticus isolated from intra-abdominal infection and pelvic inflammatory disease patients after 48 hrs by agar dilution method; type: functional; outline: as §2
[8] = test system: Peptostreptococcus anaerobius; assay: Antimicrobial activity against Peptostreptococcus anaerobius isolated from intra-abdominal infection and pelvic inflammatory disease patients after 48 hrs by agar dilution method; type: functional; outline: as §2
[9] = test system: Thomasclavelia ramosa; assay: Antimicrobial activity against Clostridium ramosum isolated from intra-abdominal infection and pelvic inflammatory disease patients after 48 hrs by agar dilution method; type: functional; outline: as §2
[10] = test system: Parabacteroides distasonis; assay: Antimicrobial activity against beta lactamase-positive Bacteroides distasonis isolated from intra-abdominal infection and pelvic inflammatory disease patients after 48 hrs by agar dilution method; type: functional; outline: as §2
[11] = test system: Bacteroides thetaiotaomicron; assay: Bactericidal activity against beta lactamase-positive Bacteroides thetaiotaomicron isolated from intra-abdominal infection and pelvic inflammatory disease patients assessed as bacterial killing at 2 times MIC after 48 hrs by time kill analysis; type: functional; outline: as §1
[12] = test system: Prevotella intermedia; assay: Bactericidal activity against beta lactamase-positive Prevotella intermedia isolated from intra-abdominal infection and pelvic inflammatory disease patients assessed as bacterial killing at 2 times MIC after 48 hrs by time kill analysis; type: functional
Outline: (§3)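 Anaerobic macrodilution time-kill. Inoculum from brucella blood plates, prepared and diluted in prereduced brucella broth inside the anaerobe chamber. Final 10^6 to 10^7 CFU/ml in prereduced brucella broth with 5% laked horse blood cells, 5 μg/ml hemin and 1 μg/ml vitamin K1. […] Shaken at 35°C for 48 h. Viable counts taken at 6, 12, 24 and 48 h. 99.9% kill taken as bactericidal.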

[13] = test system: Bacteroides fragilis; assay: Antimicrobial activity against beta lactamase-positive Bacteroides fragilis isolated from intra-abdominal infection and pelvic inflammatory disease patients after 48 hrs by agar dilution method; type: functional; outline: as §2
[14] = test system: Prevotella denticola; assay: Antimicrobial activity against beta lactamase-positive Prevotella denticola isolated from intra-abdominal infection and pelvic inflammatory disease patients after 48 hrs by agar dilution method; type: functional; outline: as §2
[15] = test system: Bacteroides thetaiotaomicron; assay: Bactericidal activity against beta lactamase-positive Bacteroides thetaiotaomicron isolated from intra-abdominal infection and pelvic inflammatory disease patients assessed as bacterial killing at MIC after 24 hrs by time kill analysis; type: functional; outline: as §1
[16] = test system: Fusobacterium nucleatum; assay: Bactericidal activity against beta lactamase-positive Fusobacterium nucleatum isolated from intra-abdominal infection and pelvic inflammatory disease patients assessed as bacterial killing at MIC after 24 hrs by time kill analysis; type: functional; outline: as §3
[17] = test system: Porphyromonas levii; assay: Antimicrobial activity against Porphyromonas levii isolated from intra-abdominal infection and pelvic inflammatory disease patients after 48 hrs by agar dilution method; type: functional; outline: as §2
[18] = test system: Clostridioides difficile; assay: Bactericidal activity against Clostridium difficile isolated from intra-abdominal infection and pelvic inflammatory disease patients assessed as 99.9% bacterial killing at 2 times MIC after 48 hrs by time kill analysis; type: functional, organism-based; outline: as §1
[19] = test system: Fusobacterium nucleatum; assay: Bactericidal activity against beta lactamase-positive Fusobacterium nucleatum isolated from intra-abdominal infection and pelvic inflammatory disease patients assessed as bacterial killing at 2 times MIC after 48 hrs by time kill analysis; type: functional; outline: as §3
[20] = test system: Prevotella nigrescens; assay: Antimicrobial activity against beta lactamase-positive Prevotella nigrescens isolated from intra-abdominal infection and pelvic inflammatory disease patients after 48 hrs by agar dilution method; type: functional; outline: as §2
[21] = test system: Clostridioides difficile; assay: Bactericidal activity against Clostridium difficile isolated from intra-abdominal infection and pelvic inflammatory disease patients assessed as bacterial killing at 2 times MIC after 48 hrs by time kill analysis; type: functional; outline: as §1
[22] = test system: Clostridium perfringens; assay: Bactericidal activity against Clostridium perfringens isolated from intra-abdominal infection and pelvic inflammatory disease patients assessed as bacterial killing at 2 times MIC after 48 hrs by time kill analysis; type: functional
Outline: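 Time-kill in prereduced brucella broth with 5% laked horse blood cells, hemin and vitamin K1. […] Viable counts taken at 6, 12, 24 and 48 h, plates incubated 48 h anaerobically. Kill scored as 90%, 99% or 99.9%; 99.9% defines bactericidal.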

[23] = test system: Bacteroides fragilis; assay: Antimicrobial activity against beta lactamase-positive Bacteroides fragilis isolated from intra-abdominal infection and pelvic inflammatory disease patients after 48 hrs by time kill analysis; type: functional
Outline: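 The MIC was read by inspecting macrodilution time-kill tubes. Vials held prereduced brucella broth with 5% laked horse blood cells, hemin 5 μg/ml and vitamin K1 1 μg/ml. Final inoculum was 10^6–10^7 CFU/ml, prepared inside the anaerobe chamber. Vials were incubated 48 h at 35°C in a shaking water bath.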

[24] = test system: Fusobacterium varium; assay: Antimicrobial activity against Fusobacterium varium isolated from intra-abdominal infection and pelvic inflammatory disease patients after 48 hrs by agar dilution method; type: functional; outline: as §2
[25] = test system: Parvimonas micra; assay: Antimicrobial activity against Micromonas micros isolated from intra-abdominal infection and pelvic inflammatory disease patients after 48 hrs by agar dilution method; type: functional; outline: as §2
[26] = test system: Clostridium perfringens; assay: Antimicrobial activity against Clostridium perfringens isolated from intra-abdominal infection and pelvic inflammatory disease patients after 48 hrs by agar dilution method; type: functional
Outline: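 CLSI agar dilution on brucella blood agar supplemented with laked sheep blood, hemin and vitamin K. Inoculum about 1 × 10^5 CFU/spot, applied by Steers replicator. Plates incubated 48 h at 35°C in an anaerobic glove box. MIC is the concentration giving marked growth reduction versus the anaerobic control plate. Standard QC strains included in each run.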

[27] = test system: [Clostridium] innocuum; assay: Antimicrobial activity against Clostridium innocuum isolated from intra-abdominal infection and pelvic inflammatory disease patients after 48 hrs by agar dilution method; type: functional; outline: as §2

## C[C@@H](O)[C@H]1C(=O)N2C(C(=O)O)=C(SCCNC=N)C[C@H]12 [IMIPENEM ANHYDROUS]
[1]
  Activity: 90%
[2]
  MIC50: 0.03 mg/L (≈ 0.1 µM)
  MIC90: 0.03 mg/L (≈ 0.1 µM)
[3]
  Activity: 99%
[4]
  Activity: 90%
[5]
  MIC: 0.25 mg/L (≈ 0.835 µM)
  MIC50: 0.25 mg/L (≈ 0.835 µM)
  MIC90: 0.5 mg/L (≈ 1.67 µM)
[6]
  MIC: ≤ 0.016 mg/L
  MIC50: ≤ 0.016 mg/L
  MIC90: 0.25 mg/L (≈ 0.835 µM)
[7]
  MIC: ≤ 0.016 mg/L
[8]
  MIC: 0.06 mg/L (≈ 0.2 µM)
  MIC50: 0.06 mg/L (≈ 0.2 µM)
  MIC90: 1 mg/L (≈ 3.34 µM)
[9]
  MIC: 0.25 mg/L (≈ 0.835 µM)
  MIC50: 0.25 mg/L (≈ 0.835 µM)
[10]
  MIC50: 0.5 mg/L (≈ 1.67 µM)
  MIC90: 1 mg/L (≈ 3.34 µM)
[11]
  Activity: 99%
[12]
  Activity: 99%
[13]
  MIC50: 0.125 mg/L (≈ 0.418 µM)
  MIC90: 0.25 mg/L (≈ 0.835 µM)
[14]
  MIC50: 0.03 mg/L (≈ 0.1 µM)
  MIC90: 0.06 mg/L (≈ 0.2 µM)
[15]
  Activity: 90%
[16]
  Activity: 90%
[17]
  MIC: ≤ 0.016 mg/L
[18]
  Activity: inactive
[19]
  Activity: 99%
[20]
  MIC50: 0.03 mg/L (≈ 0.1 µM)
  MIC90: 0.03 mg/L (≈ 0.1 µM)
[21]
  Activity: 99%
[22]
  Activity: 99%
[23]
  MIC: 0.06 mg/L (≈ 0.2 µM)
[24]
  MIC50: 1 mg/L (≈ 3.34 µM)
  MIC90: 1 mg/L (≈ 3.34 µM)
[25]
  MIC: 0.03 mg/L (≈ 0.1 µM)
  MIC50: 0.03 mg/L (≈ 0.1 µM)
  MIC90: 0.06 mg/L (≈ 0.2 µM)
[26]
  MIC50: 0.06 mg/L (≈ 0.2 µM)
  MIC90: 0.125 mg/L (≈ 0.418 µM)
[27]
  MIC: 1 mg/L (≈ 3.34 µM)
  MIC50: 1 mg/L (≈ 3.34 µM)

## C[C@@H](O)[C@H]1C(=O)N2C(C(=O)O)=C(S[C@@H]3CN[C@H](C(=O)N(C)C)C3)[C@H](C)[C@H]12 [MEROPENEM]
[1]
  Activity: 90%
[2]
  MIC50: 0.06 mg/L (≈ 0.156 µM)
[3]
  Activity: 99%
[4]
  Activity: 90%
[5]
  MIC50: 0.25 mg/L (≈ 0.652 µM)
  MIC90: 0.5 mg/L (≈ 1.3 µM)
[6]
  MIC: ≤ 0.016 mg/L
  MIC50: ≤ 0.016 mg/L
  MIC90: 0.125 mg/L (≈ 0.326 µM)
[7]
  MIC: ≤ 0.016 mg/L
[8]
  MIC: 0.25 mg/L (≈ 0.652 µM)
  MIC50: 0.25 mg/L (≈ 0.652 µM)
  MIC90: 2 mg/L (≈ 5.22 µM)
[9]
  MIC50: 1 mg/L (≈ 2.61 µM)
[10]
  MIC: 0.125 mg/L (≈ 0.326 µM)
  MIC50: 0.125 mg/L (≈ 0.326 µM)
  MIC90: 0.5 mg/L (≈ 1.3 µM)
[11]
  Activity: 99%
[12]
  Activity: 99%
[13]
  MIC50: 0.125 mg/L (≈ 0.326 µM)
  MIC90: 1 mg/L (≈ 2.61 µM)
[14]
  MIC50: 0.06 mg/L (≈ 0.156 µM)
  MIC90: 0.25 mg/L (≈ 0.652 µM)
[15]
  Activity: 90%
[16]
  Activity: 90%
[17]
  MIC: ≤ 0.016 mg/L
[18]
  Activity: inactive
[19]
  Activity: 99%
[20]
  MIC50: 0.03 mg/L (≈ 0.0782 µM)
  MIC90: 0.06 mg/L (≈ 0.156 µM)
[21]
  Activity: 99%
[22]
  Activity: 99%
[23]
  MIC: 0.125 mg/L (≈ 0.326 µM)
[24]
  MIC50: 0.125 mg/L (≈ 0.326 µM)
  MIC90: 0.25 mg/L (≈ 0.652 µM)
[25]
  MIC: 0.03 mg/L (≈ 0.0782 µM)
  MIC50: 0.03 mg/L (≈ 0.0782 µM)
  MIC90: 0.25 mg/L (≈ 0.652 µM)
[26]
  MIC: ≤ 0.016 mg/L
  MIC50: ≤ 0.016 mg/L
  MIC90: ≤ 0.016 mg/L
[27]
  MIC50: 2 mg/L (≈ 5.22 µM)
